Experimental data reported in ChEMBL document CHEMBL2086239, “Synthesis and biological evaluation of combretastatin-amidobenzothiazole conjugates as potential anticancer agents” (Eur J Med Chem, 2012).

Experiments:
Format in all cases: functional
[1] = test system: HCT-15; test: Growth inhibition of human HCT15 cells after 48 hrs by SRB assay; details: HCT-15, 48 h
In short: (§1)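 NCI 60-cell-line screen: after preliminary screening, tested at five dose concentrations on 59 human tumour lines covering leukemia, lung, colon, CNS, melanoma, ovarian, renal, prostate and breast.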

[2] = test system: U-251; test: Growth inhibition of human U251cells after 48 hrs by SRB assay; details: U-251, 48 h
In short: (§2)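 NCI 60-cell-line panel, five-dose testing after preliminary screen; sulforhodamine B protein assay in DMEM with 10% FBS, 37 °C, 5% CO2, 100% humidity. Cells seeded and incubated 24 h before compound addition, then exposed 48 h. Absorbance read at 560 nm; growth percentage relative to control wells; GI50 taken as concentration giving 50% growth inhibition.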

[3] = test system: SN12C; test: Growth inhibition of human SN12C cells after 48 hrs by SRB assay; in short: as §2
[4] = test system: A549; test: Growth inhibition of human A549 cells after 48 hrs by SRB assay; details: A549, 48 h; in short: as §1
[5] = test system: A549; test: Cytotoxicity against human A549 cells assessed as inhibition of cell growth at 10 uM after 48 hrs by SRB assay relative to control; details: A549, 48 h, read-out: GI
In short: (§3)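 SRB protein assay in DMEM with 10% FBS at 37 °C, 5% CO2, 100% relative humidity. Cells seeded in 96-well plates, incubated 24 h, then exposed to drug at 10 µM for 48 h and processed per standard protocol. Absorbance read at 560 nm; growth percentage calculated for test wells relative to control wells.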

[6] = test system: COLO 205; test: Cytotoxicity against human COLO205 cells after 48 hrs assessed as inhibition of cell growth at 10 uM after 48 hrs by SRB assay relative to control; details: COLO 205, 48 h, read-out: GI; in short: as §3
[7] = test system: OVCAR-8; test: Growth inhibition of human OVCAR8 cells after 48 hrs by SRB assay; details: OVCAR-8, 48 h; in short: as §1
[8] = test system: IMR-32; test: Cytotoxicity against human IMR32 cells after 48 hrs assessed as inhibition of cell growth at 10 uM after 48 hrs by SRB assay relative to control; details: IMR-32, 48 h, read-out: GI; in short: as §3
[9] = test system: CAKI-1; test: Growth inhibition of human Caki1 cells after 48 hrs by SRB assay; details: CAKI-1, 48 h; in short: as §1
[10] = test system: CCRF-CEM; test: Growth inhibition of human CCRF-CEM cells after 48 hrs by SRB assay; in short: as §1
[11] = test system: SK-OV-3; test: Growth inhibition of human SKOV3 cells after 48 hrs by SRB assay; details: SK-OV-3, 48 h; in short: as §2
[12] = test system: LOX IMVI; test: Growth inhibition of human LOXIMVI cells after 48 hrs by SRB assay; in short: as §1
[13] = test system: HCT-116; test: Growth inhibition of human HCT116 cells after 48 hrs by SRB assay; details: HCT-116, 48 h; in short: as §1
[14] = test system: RPMI-8226; test: Growth inhibition of human RPMI8226 cells after 48 hrs by SRB assay; details: RPMI-8226, 48 h; in short: as §1
[15] = test system: OVCAR-4; test: Growth inhibition of human OVCAR4 cells after 48 hrs by SRB assay; details: OVCAR-4, 48 h; in short: as §1
[16] = test system: MOLT-4; test: Growth inhibition of human MOLT4 cells after 48 hrs by SRB assay; details: MOLT-4, 48 h; in short: as §1
[17] = test system: PC-3; test: Cytotoxicity against human PC3 cells after 48 hrs assessed as inhibition of cell growth at 10 uM after 48 hrs by SRB assay relative to control; details: PC-3, 48 h, read-out: GI; in short: as §3
[18] = test system: EKVX; test: Growth inhibition of human EKVX cells after 48 hrs by SRB assay; in short: as §1
[19] = test system: SNB-75; test: Growth inhibition of human SNB75 cells after 48 hrs by SRB assay; details: SNB-75, 48 h; in short: as §2
[20] = test system: SF-539; test: Growth inhibition of human SF539 cells after 48 hrs by SRB assay; details: SF-539, 48 h; in short: as §2
[21] = test system: ACHN; test: Growth inhibition of human ACHN cells after 48 hrs by SRB assay; in short: as §1
[22] = test system: MDA-MB-435; test: Growth inhibition of human MDA-MB-435 cells after 48 hrs by SRB assay; details: MDA-MB-435, 48 h; in short: as §1
[23] = test system: A498; test: Growth inhibition of human A498 cells after 48 hrs by SRB assay; details: A498, 48 h; in short: as §1
[24] = test system: DU-145; test: Growth inhibition of human DU145 cells after 48 hrs by SRB assay; details: DU-145, 48 h; in short: as §1
[25] = test system: SR; test: Growth inhibition of human SR cells after 48 hrs by SRB assay; in short: as §2
[26] = test system: NCI-H522; test: Growth inhibition of human NCI-H522 cells after 48 hrs by SRB assay; details: NCI-H522, 48 h; in short: as §1
[27] = test system: OVCAR-5; test: Growth inhibition of human OVCAR5 cells after 48 hrs by SRB assay; details: OVCAR-5, 48 h; in short: as §1
[28] = test system: T47D; test: Growth inhibition of human T47D cells after 48 hrs by SRB assay; in short: as §2
[29] = test system: SF-268; test: Growth inhibition of human SF268 cells after 48 hrs by SRB assay; details: SF-268, 48 h; in short: as §1
[30] = test system: HOP-62; test: Growth inhibition of human HOP62 cells after 48 hrs by SRB assay; details: HOP-62, 48 h; in short: as §1
[31] = test system: NCI-H460; test: Growth inhibition of human NCI-H460 cells after 48 hrs by SRB assay; details: NCI-H460, 48 h; in short: as §1
[32] = test system: MCF7; test: Cell cycle arrest in human MCF7 cells assessed as accumulation at G1 phase at 4 uM after 24 hrs by FACS analysis (reference value: 58.33%)
[33] = test system: COLO 205; test: Growth inhibition of human COLO205 cells after 48 hrs by SRB assay; details: COLO 205, 48 h; in short: as §1
[34] = test system: OVCAR-3; test: Growth inhibition of human OVCAR3 cells after 48 hrs by SRB assay; details: OVCAR-3, 48 h; in short: as §1
[35] = test system: PC-3; test: Growth inhibition of human PC3 cells after 48 hrs by SRB assay; details: PC-3, 48 h; in short: as §1
[36] = test system: Hs-578T; test: Growth inhibition of human Hs578T cells after 48 hrs by SRB assay; in short: as §1
[37] = test system: RXF 393; test: Growth inhibition of human RXF393 cells after 48 hrs by SRB assay; details: RXF 393, 48 h; in short: as §1
[38] = test system: 786-0; test: Growth inhibition of human 786-0 cells after 48 hrs by SRB assay; details: 786-0, 48 h; in short: as §1
[39] = test system: NCI/ADR-RES; test: Growth inhibition of human NCI/ADR-RES cells after 48 hrs by SRB assay; in short: as §1
[40] = test system: UACC-62; test: Growth inhibition of human UACC62 cells after 48 hrs by SRB assay; details: UACC-62, 48 h; in short: as §2
[41] = test system: MCF7; test: Cell cycle arrest in human MCF7 cells assessed as accumulation at G2/M phase at 4 uM after 24 hrs by FACS analysis (reference value: 34.88%)
[42] = test system: SW-620; test: Growth inhibition of human SW620 cells after 48 hrs by SRB assay; details: SW-620, 48 h; in short: as §2
[43] = test system: SK-MEL-2; test: Growth inhibition of human SK-MEL-2 cells after 48 hrs by SRB assay; details: SK-MEL-2, 48 h; in short: as §2

## COc1ccc(/C=C\c2cc(OC)c(OC)c(OC)c2)cc1OCC(=O)Nc1nc2ccc(C(F)(F)F)cc2s1
[1]
  GI50: 3.24 µM
[2]
  GI50: 3.67 µM
[3]
  GI50: 4.43 µM
[4]
  GI50: 4.46 µM
[5]
  inhibition of growth at 10 µM: 30%
[6]
  inhibition of growth at 10 µM: 25%
[7]
  GI50: 3.86 µM
[8]
  inhibition of growth at 10 µM: 23%
[9]
  GI50: 3.1 µM
[10]
  GI50: 4.27 µM
[11]
  GI50: 3.29 µM
[12]
  GI50: 4.01 µM
[13]
  GI50: 3.29 µM
[14]
  GI50: 5.48 µM
[15]
  GI50: 4.66 µM
[16]
  GI50: 3.75 µM
[17]
  inhibition of growth at 10 µM: 42%
[18]
  GI50: 6.25 µM
[19]
  GI50: 1.58 µM
[20]
  GI50: 2.66 µM
[21]
  GI50: 4.82 µM
[22]
  GI50: 1.84 µM
[23]
  GI50: 2.81 µM
[24]
  GI50: 2.51 µM
[25]
  GI50: 3.35 µM
[26]
  GI50: 2.89 µM
[27]
  GI50: 5.98 µM
[28]
  GI50: 4.79 µM
[29]
  GI50: 3.85 µM
[30]
  GI50: 5.22 µM
[31]
  GI50: 3.55 µM
[32]
  Activity: 55.82%
[33]
  GI50: 17.1 µM
[34]
  GI50: 2.11 µM
[35]
  GI50: 4.32 µM
[36]
  GI50: 4.18 µM
[37]
  GI50: 2.27 µM
[38]
  GI50: 6.96 µM
[39]
  GI50: 2.12 µM
[40]
  GI50: 3.9 µM
[41]
  Activity: 37.02%
[42]
  GI50: 4.65 µM
[43]
  GI50: 3.98 µM
